Source: ChEMBL document CHEMBL1151697, “Synthesis and structure-activity relationships for biphenyl H3 receptor antagonists with moderate anti-cholinesterase activity” (Bioorg Med Chem, 2008)
Activity calls are given as the source filed them. No cut-off for these calls is given here.

Key:
[1] = target: T1, Acetylcholinesterase (Rattus norvegicus) (UniProt P37136); test: Inhibition of acetylcholinesterase in Wistar rat brain homogenate at upto 10 uM by Ellman's method; assay type: tissue-based
T1 sequence (whole entry): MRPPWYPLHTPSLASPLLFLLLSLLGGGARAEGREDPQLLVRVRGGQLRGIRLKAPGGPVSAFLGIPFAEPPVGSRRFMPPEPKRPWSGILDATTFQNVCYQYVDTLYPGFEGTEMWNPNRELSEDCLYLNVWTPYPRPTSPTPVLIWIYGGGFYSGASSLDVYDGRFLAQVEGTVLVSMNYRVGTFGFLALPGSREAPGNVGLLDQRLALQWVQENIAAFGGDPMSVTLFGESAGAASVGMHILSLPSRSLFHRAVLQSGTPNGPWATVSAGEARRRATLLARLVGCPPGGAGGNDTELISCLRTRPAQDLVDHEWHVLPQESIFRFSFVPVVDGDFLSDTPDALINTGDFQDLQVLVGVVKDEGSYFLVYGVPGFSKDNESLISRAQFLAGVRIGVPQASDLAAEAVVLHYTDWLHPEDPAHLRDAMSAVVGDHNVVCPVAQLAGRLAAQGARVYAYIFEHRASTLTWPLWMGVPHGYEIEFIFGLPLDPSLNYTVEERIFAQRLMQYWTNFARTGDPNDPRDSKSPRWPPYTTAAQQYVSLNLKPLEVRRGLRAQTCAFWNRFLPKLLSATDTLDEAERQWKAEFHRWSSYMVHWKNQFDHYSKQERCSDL

[2] = target: Histamine H4 receptor (Homo sapiens, UniProt Q9H3N8); test: Displacement of [3H]histamine from human histamine H4 receptor expressed in SK-N-MC cells at upto 10 uM
Histamine H4 receptor, sequence (Q9H3N8 whole entry): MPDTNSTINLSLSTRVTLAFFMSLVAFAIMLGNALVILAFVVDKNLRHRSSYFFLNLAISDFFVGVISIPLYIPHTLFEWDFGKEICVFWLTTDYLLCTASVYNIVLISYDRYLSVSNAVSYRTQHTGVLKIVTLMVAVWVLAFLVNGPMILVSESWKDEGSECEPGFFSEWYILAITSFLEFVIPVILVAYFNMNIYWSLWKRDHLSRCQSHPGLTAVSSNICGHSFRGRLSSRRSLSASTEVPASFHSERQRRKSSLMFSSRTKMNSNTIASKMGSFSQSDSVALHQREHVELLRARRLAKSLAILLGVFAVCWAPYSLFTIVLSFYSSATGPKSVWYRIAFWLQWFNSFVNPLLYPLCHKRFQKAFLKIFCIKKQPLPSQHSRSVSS

[3] = target: T2, Histamine H3 receptor (Homo sapiens, UniProt Q9Y5N1); test: Antagonist activity at human histamine H3 receptor expressed in SK-N-MC cells by CRE-mediated beta-galactosidase reporter gene assay administered 10 mins before (R)-alpha-methylhistamine challenge after 6 hrs; assay type: functional, cell-based
T2 sequence (Q9Y5N1 whole entry): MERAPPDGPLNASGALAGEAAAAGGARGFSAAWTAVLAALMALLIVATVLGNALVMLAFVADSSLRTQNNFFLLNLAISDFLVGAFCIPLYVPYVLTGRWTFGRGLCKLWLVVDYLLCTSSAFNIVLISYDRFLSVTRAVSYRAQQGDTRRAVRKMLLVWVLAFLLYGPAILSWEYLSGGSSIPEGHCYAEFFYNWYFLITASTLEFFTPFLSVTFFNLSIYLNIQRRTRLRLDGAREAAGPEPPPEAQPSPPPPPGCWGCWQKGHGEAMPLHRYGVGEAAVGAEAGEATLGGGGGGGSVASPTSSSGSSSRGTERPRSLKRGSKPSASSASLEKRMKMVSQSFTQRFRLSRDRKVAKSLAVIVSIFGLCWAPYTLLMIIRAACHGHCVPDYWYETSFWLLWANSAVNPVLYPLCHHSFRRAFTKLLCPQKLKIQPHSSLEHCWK
Outline: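 SK-N-MC cells stably carrying human H3 and a β-galactosidase reporter. Compound added to medium, forskolin 5 min later, then (R)-α-methylhistamine 10 min after compound; 6 h at 37 °C. Cells lysed in phosphate assay buffer (pH 8) with 0.5% Triton and 40 mM β-mercaptoethanol; β-galactosidase read at 570 nm. Means of 4–6 experiments.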

[4] = target: Histamine H2 receptor (Cavia porcellus) (UniProt P47747); test: (§1) Antagonist activity at histamine H2 receptor in guinea pig atrium assessed as changes in rate of spontaneous beat; assay type: functional, tissue-based; settings: Cardiac atrium
Histamine H2 receptor (Cavia porcellus), sequence (P47747 whole entry): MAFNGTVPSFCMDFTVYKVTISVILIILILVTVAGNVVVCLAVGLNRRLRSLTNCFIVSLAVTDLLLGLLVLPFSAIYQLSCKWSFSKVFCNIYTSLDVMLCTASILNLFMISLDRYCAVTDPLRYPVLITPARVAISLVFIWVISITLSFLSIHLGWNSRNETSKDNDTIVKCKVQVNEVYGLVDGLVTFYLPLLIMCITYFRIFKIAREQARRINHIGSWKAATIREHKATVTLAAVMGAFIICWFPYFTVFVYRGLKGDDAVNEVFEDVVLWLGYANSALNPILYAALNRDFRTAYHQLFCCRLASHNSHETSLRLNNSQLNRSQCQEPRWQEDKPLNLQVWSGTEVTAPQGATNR
Outline: (§2)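 Guinea-pig atria (H2) in Ringer–Locke at 31 °C (mM: NaCl 154.0, KCl 5.6, CaCl2 1.08, NaHCO3 5.95, glucose 11.1), gassed 95% O2–5% CO2. Spontaneous beating rate recorded by cardiotachograph. Cumulative dimaprit curves (0.1–100 µM) run without and with compound up to 10 µM. Affinity given as pKB by Furchgott, or as pD2′ by Van Rossum if non-surmountable.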

[5] = target: Histamine H1 receptor (Cavia porcellus) (UniProt P31389); test: Antagonist activity at histamine H1 receptor in guinea pig terminal ileum; assay type: functional, tissue-based
Histamine H1 receptor (Cavia porcellus), sequence (P31389 whole entry): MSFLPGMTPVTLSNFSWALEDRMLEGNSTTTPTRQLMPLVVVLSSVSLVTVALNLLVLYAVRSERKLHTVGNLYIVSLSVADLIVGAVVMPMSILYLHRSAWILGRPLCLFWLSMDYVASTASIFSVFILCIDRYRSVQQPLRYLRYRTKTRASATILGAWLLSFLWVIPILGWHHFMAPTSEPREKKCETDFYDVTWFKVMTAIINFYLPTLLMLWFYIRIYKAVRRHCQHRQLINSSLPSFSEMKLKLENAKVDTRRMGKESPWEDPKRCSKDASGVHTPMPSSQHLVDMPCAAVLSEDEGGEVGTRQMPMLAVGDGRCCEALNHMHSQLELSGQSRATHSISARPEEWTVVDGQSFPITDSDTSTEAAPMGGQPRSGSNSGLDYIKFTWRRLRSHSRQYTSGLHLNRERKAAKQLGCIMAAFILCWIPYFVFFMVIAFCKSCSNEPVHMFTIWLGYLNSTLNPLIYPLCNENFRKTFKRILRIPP
Outline: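 Guinea-pig (250–350 g) terminal ileum (H1) suspended isometrically in Krebs–Henseleit at 37 °C, aerated 95% O2–5% CO2. Cumulative histamine curves (1 nM to 1 µM) run without and with compound up to 10 µM. pKB (apparent pA2) from Furchgott's equation; pD2′ from Van Rossum's equation when antagonism was non-surmountable.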

[6] = test system: SK-N-MC; test: Cytotoxicity against human SK-N-MC cells at 10 uM after 6 hrs by MTT test; assay type: functional, cell-based
Outline: (§3)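 MTT viability test: SK-N-MC cells held 6 h with compound (1–10 µM) or vehicle. MTT (5 mg/ml stock) added for 3 h, cells washed in PBS, formazan dissolved in 0.1 N HCl in isopropanol, absorbance read at 570 nm. Viability given relative to control.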

[7] = target: Histamine H3 receptor (Cavia porcellus) (UniProt Q9JI35); test: Antagonist activity at histamine H3 receptor in electrically-stimulated guinea pig ileum assessed as inhibition of (R)-alpha-methylhistamine-induced twitch contraction in presence of 1 uM mepyramine; assay type: functional, tissue-based
Histamine H3 receptor (Cavia porcellus), sequence (Q9JI35 whole entry): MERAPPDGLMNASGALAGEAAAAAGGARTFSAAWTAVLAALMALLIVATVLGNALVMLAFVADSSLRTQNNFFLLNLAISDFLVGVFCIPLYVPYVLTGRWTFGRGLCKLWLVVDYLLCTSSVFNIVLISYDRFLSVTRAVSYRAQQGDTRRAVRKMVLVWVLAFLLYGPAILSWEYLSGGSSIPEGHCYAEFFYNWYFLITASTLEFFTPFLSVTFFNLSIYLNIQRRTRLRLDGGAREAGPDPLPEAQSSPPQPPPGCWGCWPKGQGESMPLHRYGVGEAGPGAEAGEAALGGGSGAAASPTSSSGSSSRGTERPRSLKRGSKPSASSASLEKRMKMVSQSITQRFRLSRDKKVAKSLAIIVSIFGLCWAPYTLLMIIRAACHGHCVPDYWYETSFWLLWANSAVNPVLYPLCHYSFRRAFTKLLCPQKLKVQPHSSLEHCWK
Outline: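 Guinea-pig ileum, electrically stimulated (0.1 Hz, 1 ms, submaximal voltage). Twitch inhibition by cumulative (R)-α-methylhistamine (1 nM to 1 µM) with 1 µM mepyramine present. Compounds tested at 1 nM to 30 µM. Potency as pKB from Furchgott's equation, or as pD2′ (Van Rossum) for non-surmountable antagonism.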

[8] = test system: SK-N-MC; test: Cytotoxicity against human SK-N-MC cells at 1 uM after 6 hrs by MTT test; assay type: functional, cell-based; outline: as §3
[9] = target: Histamine H2 receptor (Cavia porcellus, UniProt P47747); test: as §1; assay type: functional, tissue-based, Cardiac atrium; outline: as §2
Histamine H2 receptor, sequence (P47747 whole entry): as the sequence (P47747 whole entry) above

[10] = target: T2, Histamine H3 receptor; test: Displacement of [3H]RAMHA from human histamine H3 receptor expressed in SK-N-MC cells; assay type: cell-based
Outline: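 SK-N-MC membranes bearing human H3 incubated 60 min at room temperature with 0.5 nM [3H]-(R)-α-methylhistamine and competitor (0.01 nM to 10 µM). Rapid filtration, two washes in ice-cold 50 mM Tris–HCl/5 mM EDTA. Nonspecific binding with 10 µM histamine. pKi via Cheng–Prusoff; means of 4–6 experiments.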

[11] = target: Histamine H3 receptor (Rattus norvegicus, UniProt Q9QYN8); test: Displacement of [3H]RAMHA from histamine H3 receptor in Wistar rat brain membrane; assay type: cell membranes
Histamine H3 receptor (Rattus norvegicus, UniProt Q9QYN8), sequence (Q9QYN8 whole entry): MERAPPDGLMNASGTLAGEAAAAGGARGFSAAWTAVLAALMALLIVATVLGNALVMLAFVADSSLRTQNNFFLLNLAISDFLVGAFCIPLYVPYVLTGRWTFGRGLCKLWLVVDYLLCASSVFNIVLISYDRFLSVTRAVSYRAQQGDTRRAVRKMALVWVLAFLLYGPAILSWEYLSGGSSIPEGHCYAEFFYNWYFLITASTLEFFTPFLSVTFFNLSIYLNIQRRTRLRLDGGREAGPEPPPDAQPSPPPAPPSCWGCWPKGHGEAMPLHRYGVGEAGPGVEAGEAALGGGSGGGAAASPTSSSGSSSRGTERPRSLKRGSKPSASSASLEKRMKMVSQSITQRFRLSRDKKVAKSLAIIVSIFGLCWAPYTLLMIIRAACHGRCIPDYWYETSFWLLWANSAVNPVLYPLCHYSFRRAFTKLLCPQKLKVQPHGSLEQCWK
Outline: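 Membranes from male Wistar rat brain (150–200 g) incubated 45 min with 0.5 nM [3H]RAMHA and compound (0.03 nM to 10 µM) in 50 mM Tris–HCl pH 7.4, 50 mM NaCl, 0.5 mM EDTA. Vacuum filtration, two ice-cold buffer rinses. Nonspecific binding set with 10 µM thioperamide. pKi by Cheng–Prusoff.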

SMILES: c1cc(-c2ccc(CCN3CCCCC3)cc2)ccc1CCN1CCCCC1
- Activity [1]: inactive
- Activity [2]: inactive
- pKb [3]: 8.5
- pKb [4]: 6.38
- pKb [5]: 5.32
- Activity [6]: Not toxic
- pKb [7]: 8.43
- Activity [8]: Not toxic

SMILES: CCCN(CCC)Cc1ccc(-c2ccc(CN(CCC)CCC)cc2)cc1
- pKb [3]: 7.8
- EC50 [9]: 3390 nM
- pKb [5]: 5.54
- Activity [6]: Not toxic
- Ki [10]: 9.33 nM
- pKb [7]: 8.78
- Ki [11]: 3.16 nM
- Activity [8]: Not toxic
